From PubChem BioAssay
M5 ag – CHRM5 agonism in calcium assay; activation, % at 3 µM; CHO-K1 hM5 cells, Fluo-8 calcium fluorescence; 0% DMSO wells, 100% maximal acetylcholine response; P08912; AID 624037; 0.19% of 360,000 active;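 active = activation above the run's mean over test compounds plus 3 SD, cut at about 23% in these data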;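 note: signal is peak over basal fluorescence ratio across the kinetic read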
Target sequence (P08912 whole entry, looked up): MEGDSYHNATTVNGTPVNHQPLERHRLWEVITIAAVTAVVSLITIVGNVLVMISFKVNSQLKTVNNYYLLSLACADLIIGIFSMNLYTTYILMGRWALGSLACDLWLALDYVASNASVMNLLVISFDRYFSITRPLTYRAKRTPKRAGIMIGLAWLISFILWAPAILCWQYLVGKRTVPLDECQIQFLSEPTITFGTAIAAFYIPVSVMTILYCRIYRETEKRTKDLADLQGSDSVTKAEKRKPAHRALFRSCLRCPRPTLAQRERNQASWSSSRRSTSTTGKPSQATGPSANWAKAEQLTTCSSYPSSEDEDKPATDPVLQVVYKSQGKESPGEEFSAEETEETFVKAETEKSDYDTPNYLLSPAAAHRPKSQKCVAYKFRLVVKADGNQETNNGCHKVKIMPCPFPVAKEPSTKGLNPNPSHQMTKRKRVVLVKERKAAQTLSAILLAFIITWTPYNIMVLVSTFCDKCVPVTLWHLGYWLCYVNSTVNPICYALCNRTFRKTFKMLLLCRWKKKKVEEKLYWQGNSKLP
M5 PAM – potentiates acetylcholine response at human M5 receptor; AID 624038; CHO-K1 hM5, Fluo-8 calcium, ACh EC20 PAM; 0% = ACh EC20, 100% = ACh EC100; activation, % at 3 µM; 0.3% of 360,000 active; P08912;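 active = activation above the run cutoff, the mean activation of all test compounds plus 3 SD, cut at about 18% in these data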
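Test system: CHO-K1 hM5 cells / Doses: single-point, 3 µM nominal / Times: Post-acetylcholine fluorescence recording 140 s / Technique: Fluo-8 calcium fluorescence / Measure: Max/basal fluorescence ratio as % of EC20–EC100 ACh window / Benchmarks: low control EC20 acetylcholine (0%), high control EC100 acetylcholine (100%) / Replicates: one well per compound, no replicates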
CHRM1 antagonist – blocks human M1 muscarinic receptor; 1.3% of 360,000 active; inhibition, % at 3 µM; CHO-K1 hM1, Fluo-8 calcium fluorescence, ACh EC80 antagonist; P11229;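 active = percent inhibition above its own plate's cutoff, namely the mean of that plate's compound wells plus 3 SD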;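 note: peak over basal fluorescence ratio during 140 s after agonist addition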
CHRM1 PAM – potentiates human M1 receptor response to acetylcholine; AID 588819; CHO-K1 hM1, Fluo-8 calcium fluorescence, ACh EC20; 0% = ACh EC20, 100% = maximal ACh; activation, % at 3 µM; 0.088% of 360,000 active; in the data active = activation above about 19%, passing the limit was not always enough
CHRM1 agonist – activates human CHRM1 receptor; 0.33% of 360,000 active; CHO-K1 hM1, Fluo-8 calcium fluorescence, agonist mode; 0% DMSO, 100% acetylcholine EC100; activation, % at 3 µM; P11229;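 active = activation above the run's mean compound activation plus 3 SD, cut at about 16% in these data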;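 note: peak over basal fluorescence ratio within a 140 s kinetic read after compound addition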
M5 antag – blocks acetylcholine activation of human M5 receptor | CHO-hM5 cells, Fluo-8 calcium fluorescence, ACh EC80 | inhibition, % at 3 µM | 0.59% of 360,000 active | AID 624040;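 active = inhibition above a per-plate cutoff, the mean of that plate's test compounds plus 3 SD, cut at about 27% in these data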
A number is an active result; . = inactive; / = no result shown. Only some compounds are listed: those with a hit (about 2% of all), similar ones and a draw of the others.

SMILES	M5 ag	M5 PAM	CHRM1 antagonist	CHRM1 PAM	CHRM1 agonist	M5 antag
Cc1nnc(SCC(=O)Nc2cccc(S(=O)(=O)N(C)c3ccccc3)c2)s1	.	.	36	.	.	31
COc1ccc(C[C@@H]2CN3C(=NC[C@@H]3Cc3ccc(O)cc3)N2C[C@H](C)NC(=O)CCC2CCCCC2)cc1	.	.	48.3	.	.	.
CCOC(=O)C1(C)CCN1C(=O)c1cc(C)oc1C (centres undefined)	.	.	.	.	.	.
COc1ccc(NC(=S)NNc2ccc([N+](=O)[O-])cc2S(=O)(=O)Nc2ccc(C)cc2C)cc1	.	.	.	.	.	34
CCOC(=O)c1cc(C)n(CCc2ccccc2)c1C	.	.	.	.	.	.
O=C1C=C(NNC(=O)c2ccncc2)CC(c2ccccc2)C1 (centres undefined)	33	.	.	.	.	.
COc1ccc([C@H]2CC(=O)C[C@@H](CCn3cc(Cc4ccccc4)nn3)O2)cc1	.	.	/	/	/	.
CN(C)S(=O)(=O)c1cccc(C(=O)NCC(=O)NC2CCN(Cc3ccccc3)CC2)c1	.	.	34	.	.	.
CCCc1cc(=O)[nH]c(SCC(=O)N(C)CC(=O)Nc2ccc(C)cc2)n1	.	23	.	.	.	.
O=C1C=C(OCCF)CC(c2ccccc2C(F)(F)F)O1 (centres undefined)	.	.	/	/	/	.
N#C/C(=C\c1ccc(O)c([N+](=O)[O-])c1)c1nc2ccccc2s1	.	.	.	.	.	30.7
COc1cccc(-c2ccc(NC(=O)C3CCCN(CCCn4nc(C)cc4C)C3)cc2)c1 (centres undefined)	.	.	49	.	.	.
O=C(N/N=C/c1ccco1)c1cc([N+](=O)[O-])cc([N+](=O)[O-])c1	.	.	.	.	.	.
CCCCNC(=O)C[C@@H]1C[C@@]2(C(=O)OC)CCCCC=C2N(CCC2=CCCCC2)C1=O	.	.	/	/	/	.
CCn1c2c(c(=N)c3c1CCC3)CCC2	.	.	.	.	.	31.7
CCN(CC(=O)Nc1cc(Cl)ccc1C)C(=O)C1CCN(c2ncnc3sc(C)c(C)c23)CC1	.	.	37	.	.	27
Cc1c(P(=S)(c2ccccc2)c2ccccc2)[n+]2ccccc2n1CCc1ccccc1	.	.	47.5	.	.	.
CC(C)[C@H](NC(=O)OC(C)(C)C)c1cc(C(=O)NCCc2c[nH]c3ccccc23)c(N)s1	.	.	/	/	/	.
CN1C[C@@H]2C(c3ccc(Cl)nc3)C3(c4ccc(C#N)cc4)CC2(C3)[C@H]1c1ccccc1 (some centres undefined)	.	.	55	.	.	.
Cc1cc(N2CCN(C(c3ccccc3)c3ccccc3)CC2)n2ncnc2n1	.	.	29.9	.	.	.
COCc1ccc(CN2CCCC(CCC(=O)NCc3ccc(C)o3)C2)o1 (centres undefined)	.	.	.	.	.	.
CC(=O)Nc1ccc(CN(C)c2c(C)nc3ccc(C(=O)NCCCN4CCCC4=O)cn23)cc1	.	.	.	.	.	.
COc1ccc(S(=O)(=O)Nc2cccc(/C=C/C(=O)O)c2)cc1	.	.	.	.	.	.
CCOC(=O)c1[nH]c(C)c(C(=O)N2CCN(c3ccc(OC)cc3)CC2)c1C	.	.	.	.	.	.
COc1ccccc1CCC(=O)NNC(=O)Cn1nc(C)cc1C	.	.	.	.	.	.
Cc1c(C(=O)N2CCN(c3ccc(F)cc3)CC2)sc2ncnc(N3CCN(c4ccccn4)CC3)c12	.	.	32	.	.	.
CC(C)CC1NC(=O)c2cccnc2-n2c1nc1cc(F)ccc1c2=O (centres undefined)	.	.	.	.	.	.
COc1ccc(/C=N/Nc2nc(-c3cccnc3)nc3ccccc23)cc1OC	.	.	.	.	.	.
CC(C)NC(=O)C1(C)CN(S(C)(=O)=O)CC(=O)N1Cc1cccs1 (centres undefined)	.	.	/	/	/	.
Cc1cc(NCCCCCCCNc2cc(C)nc3cc([N+](=O)[O-])ccc23)c2ccc([N+](=O)[O-])cc2n1	.	.	34	.	.	.
